These results are taken from ChEMBL document CHEMBL4513216, “Probing the Open Global Health Chemical Diversity Library for Multistage-Active Starting Points for Next-Generation Antimalarials” (ACS Infect Dis, 2020).

The nature of this series: Toxicity liver stage against HepG2, at 10uM. Format: cell-based. More on the design: test concentration 10 uM, cell line HepG2-A16-CD81EGFP. The note with it: human, HepG2-A16-CD81EGFP cells; read-out: INHIBITION
In outline:
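Uninfected HepG2-A16-CD81EGFP cells, 3 × 10^3 per well, 1536-well, plated on prespotted compound at 10 μM final, parasite-free screening media added to match infected plates; puromycin 10 μM positive, DMSO 0.5% negative; run in parallel with 48 h PbLuc assay at 37 °C, 5% CO2; viability by CellTiter-Glo luminescence, normalized to controls.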
On to `Cc1nc(NC2CCCC2)cc(C2CCN2C(=O)c2ccccn2)n1` (stereo not given), for which the cytotoxicity at 10 µM was -4.39%. On to `CN(C)C(=O)CO[C@@H]1CN(Cc2ccccc2F)[C@@H]2CCCO[C@@H]21`, for which the cytotoxicity at 10 µM is -3.81%. On to `CCS(=O)(=O)N1C[C@H]2CCC[C@@]2(COc2ccccn2)C1`, for which the cytotoxicity at 10 µM was -4.09%. For `CC1CN(C(=O)Nc2cc(C(F)(F)F)c[nH]c2=O)CC(C)(C)O1` (stereo not given), the cytotoxicity at 10 µM turned out to be 8.96%. `COc1ccc(S(=O)(=O)NC(=O)c2ccccc2F)cc1OC`: the cytotoxicity at 10 µM is -2.72%.

For `O=C(NC1CC1)C1CNCCN1C(=O)COc1ccc2c(c1)OCO2` (stereo not given), the cytotoxicity at 10 µM was -1.74%. In the case of `CCc1nnsc1C(=O)NCCc1nnc2n1CCC2` it was 3.16%. Regarding `CC(C)(C)NC(=O)c1ccn(COc2c(Cl)cccc2Cl)n1`, the cytotoxicity at 10 µM stood at 3.02%.

On to `CNC(=O)COC1COC2(CCN(Cc3cccnc3OC)CC2)C1` (stereo not given), for which the cytotoxicity at 10 µM turned out to be 7.61%.

`Cc1ccc(CNC(=O)Cc2c(C)nc3c(c2C)c(=O)[nH]n3C)cc1`: the cytotoxicity at 10 µM was -8.6%.

For the compound `CS(=O)(=O)CCNC(=O)N(Cc1ccoc1)C1CCCCC1`, the cytotoxicity at 10 µM was 5.72%.

As to `O=C(CO)N1CC2(CCN(c3ccccc3)C2)C1`, the cytotoxicity at 10 µM was 8.98%. As to `O=C(c1ccnnc1)N1C[C@H](Oc2cccnc2)[C@H]2OCCC[C@H]21`, the cytotoxicity at 10 µM was -14.7%. In the case of `CCC(=O)Nc1cccc(OCC(=O)N(C)Cc2nc(C)c[nH]2)c1`, the cytotoxicity at 10 µM is -4.54%.

For `Cc1c(C)c2c(c(C)c1O)CC[C@](C)(C(=O)O)O2` [(R)-TROLOX], the cytotoxicity at 10 µM was -1.69%. In the case of `Cc1cc(=O)n2nc(CNc3cc(Cl)ccc3C)nc2[nH]1` it was -5.64%; in that of `CCn1c(C2CCCN(C(=O)c3ccc[nH]3)C2)nn(CCN(C)C)c1=O` (stereo not given), 2.67%. In the case of `O=C(c1ccc[nH]1)N1C[C@H](OCc2cccnc2)[C@H]2COC[C@H]21` it was -10.4%; in that of `Cc1ncsc1CN1C[C@@H]2COC[C@]2(CNC(=O)c2ccccc2)C1`, -2.39%.

In the case of `O=S(=O)(NCC1COCCO1)c1ccc(C2CCCCC2)cc1` (stereo not given), the cytotoxicity at 10 µM was 27.5%. As for `Cc1ccc2c(c1)C1(CC2)CCN(c2nncs2)CC1`, the cytotoxicity at 10 µM is 9.43%.

With `CCc1cc(C(=O)N2CC[C@@H](c3ccc4ccccc4c3)[C@H](O)C2)[nH]n1`, the cytotoxicity at 10 µM stood at 3.46%. Take `CN(Cc1nnc(C2CC2)n1C)C1CCN(Cc2ccccc2F)C1` (stereo not given): the cytotoxicity at 10 µM was -15.1%. Turning to `Cn1ncc2c(N3CCS(=O)(=O)CC3)nc(-c3cccnc3)nc21`, the cytotoxicity at 10 µM is 4.38%. As to `CN(C)c1nccc(C2CCCN2S(=O)(=O)c2cn(C)cn2)n1` (stereo not given), the cytotoxicity at 10 µM is -20.2%. `CCC1CCCCCN1C(=O)c1ccc(N2CCC(O)CC2)cc1` (stereo not given): the cytotoxicity at 10 µM was -9.77%. `Cc1csc(CNC(=O)Nc2cc(C(F)(F)F)c[nH]c2=O)n1`: the cytotoxicity at 10 µM is -13.7%.

`Cc1cccc2c1cnn2CCC(=O)NCc1csc(C2CC2)n1`: the cytotoxicity at 10 µM was 4.22%. For the compound `O=C(NCC(O)c1cccc(O)c1)C1CCN(C2CCCCC2)CC1` (stereo not given), the cytotoxicity at 10 µM turned out to be 7.16%.

For `CN1C(=O)C2(CC(=O)Nc3c2cnn3C(C)(C)C)c2c(Cl)cccc21` (stereo not given), the cytotoxicity at 10 µM was 3.41%. In the case of `Cc1ccc(C)c(NC(=O)Cc2c(C)nc3c(c2C)c(=O)[nH]n3C)c1`, the cytotoxicity at 10 µM was found to be 15.4%. The result for `CCn1cc(C(=O)NCC(C)(CC)N2CCOCC2)c2ccccc21` (stereo not given) reads 6.13%; that for `O=C(NCC(=O)N1CCCC1)c1nn(-c2ccccc2F)cc1O`, 6.53%; that for `Cc1ccc(C(=O)N2C[C@H]3CCC[C@@]3(COCC3CCOCC3)C2)o1`, -66.3%.

As for `COc1ccc(C(C(=O)O)N(C)Cc2ccon2)cc1Cl` (stereo not given), the cytotoxicity at 10 µM is -5.02%.

In the case of `COc1ccc(-c2nc(CN(C)Cc3nncn3C)c(C)o2)c(C)c1C`, the cytotoxicity at 10 µM was -8.87%. With `Cc1nnc(NCCC(=O)N(C)Cc2ccccc2)c(C#N)c1C`, the cytotoxicity at 10 µM is -1.04%.

For `O=C(CCSc1ccc2c(c1)OCCO2)NCC1CCS(=O)(=O)C1` (stereo not given), the cytotoxicity at 10 µM is -4.01%.

With `CN1CCN(C(=O)CCn2c(C(F)(F)F)cc3cccnc32)CC1`, the cytotoxicity at 10 µM is -31.9%. Consider `COc1ncc(CN(C)C(C)c2cccnc2)cn1` (stereo not given), for which the cytotoxicity at 10 µM is 13%. With `CS(=O)(=O)c1ccc(NC(=O)CSC(F)(F)F)cn1`, the cytotoxicity at 10 µM was determined as 8.28%. In the case of `CCC[C@H]1CN(Cc2ccccc2C#N)C[C@@H]1NS(C)(=O)=O` it was -11%; in that of `O=C(c1ccco1)N1CCCn2cnc(COCC3CC3)c2C1`, -75.9%; in that of `CSCCCN1CCN(c2ccc(Cl)cn2)CC1`, -5.52%. Take `CC(C)Oc1ncccc1CNC(=O)c1cnccn1`: the cytotoxicity at 10 µM is -10.2%. As for `Cc1ccc(N2CCCC(NCc3c(C)noc3C)C2)nn1` (stereo not given), the cytotoxicity at 10 µM is -5.88%. Turning to `COCCOc1ccc(NCc2cccc3cn[nH]c23)cn1`, the cytotoxicity at 10 µM came to 5.04%. In the case of `COCCN1CC[C@@H]2CN(Cc3cccnc3OC)C[C@@H]2C1`, the cytotoxicity at 10 µM was 13.6%.

`CC(=O)NCC(=O)N1Cc2c(-c3cccc(C)c3)nc(N)nc2C1C` (stereo not given): the cytotoxicity at 10 µM was determined as 7.66%.

Regarding `CN(C)C(=O)C1CCc2nnc(C(C)(C)C)n21` (stereo not given), the cytotoxicity at 10 µM was found to be 3.13%. Take `Cc1ccccc1C(CNc1ncnc2c1CCNC2)N(C)C` (stereo not given): the cytotoxicity at 10 µM is 5.31%. As for `COCCN1CCO[C@H]2CN(C(=O)c3ccncc3F)C[C@H]21`, the cytotoxicity at 10 µM is -141%. For the compound `O=C1CC2(CCN(Cc3ccc(C(F)(F)F)nc3)CC2)CN1`, the cytotoxicity at 10 µM is -6.33%. Consider `Cc1ccc(-c2nc(C(=O)N(C)CC(=O)N(C)C)cs2)c(C)c1`, for which the cytotoxicity at 10 µM was -10.1%.

On to `O[C@]12CCNC[C@H]1CN(c1ncccc1Cl)CC2`, for which the cytotoxicity at 10 µM came out at 10.2%. Consider `O=C(C1CC=CC1)N1C[C@@H]2[C@@H](C1)OCC(=O)N2Cc1cccnc1`, for which the cytotoxicity at 10 µM came out at 2.45%. For `Cc1ccc(CN(C)C(=O)NCC(C)(C)S(C)(=O)=O)s1`, the cytotoxicity at 10 µM is 15.6%. With `Cn1cc(CN2C[C@@H]3CCCO[C@@H]3[C@H](N3CCCC3=O)C2)cn1`, the cytotoxicity at 10 µM came to 1.27%. For `Cc1cnc(N2CCC3(CC2)CN(Cc2cccs2)CCO3)nc1`, the cytotoxicity at 10 µM was 16.2%. `CCCN1CCC(NN2CCN(C)CC2)CC1`: the cytotoxicity at 10 µM is -2.38%. `COc1ccc(CCC(=O)NCc2cc(C)on2)cc1`: the cytotoxicity at 10 µM is -56.4%. For the compound `CC(C)CCOc1ccc(C(C)NC(=O)Cn2cccnc2=O)cc1` (stereo not given), the cytotoxicity at 10 µM is -4.24%. `Cc1cnc2[nH]c(C(F)(F)F)c(CN3CCSCC3)c2c1`: the cytotoxicity at 10 µM came out at 13.3%. The result for `O=C(c1ccncc1F)N1CCCC(c2nccn2CC2CCC2)C1` (stereo not given) reads 5.94%; that for `CCc1nc(C2CCCN2Cc2nc(C(C)(C)C)no2)no1` (stereo not given), 12.9%; that for `COc1ccc(C(C)(C)C)cc1CN1CCn2c(CO)nnc2C1`, 10.4%.

Turning to `CCC(NC(=O)c1cnc(N(C)C)nc1C)c1ccc(S(C)(=O)=O)cc1` (stereo not given), the cytotoxicity at 10 µM is -3.5%. For the compound `Cn1ccnc1COc1ccc(NC(=O)CCC2CCCO2)cc1` (stereo not given), the cytotoxicity at 10 µM is 4.34%. In the case of `CCOc1ncccc1NC(=O)N1CCN(Cc2ccncc2)CC1`, the cytotoxicity at 10 µM is -2.54%. In the case of `O=C(NCC(O)c1cccs1)c1sccc1OC(F)F` (stereo not given), the cytotoxicity at 10 µM was -2.45%.
